# Assay outcomes: PubChem BioAssay, several laboratories
# A selection: hits, their analogues and other compounds. The true share with any hit is near 3.7%.
# MDM2 E3 inh: MDM2-luciferase reporter signal enhancers, primary screen, MDM2 E3 ligase inhibitor project, cell-based, luminescence, 1536-well; signal enhancement, % at 5 µM; cell-based MDM2 ubiquitination luciferase reporter, 2 h; 0 = plate control, 100 = twice control, blank-subtracted; hit rate 0.11% among 210,000; E3 ubiquitin-protein ligase Mdm2 (Homo sapiens), Q00987;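 active = signal enhancement of 30% or more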;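 note: luminescence tracks abundance of the self-degrading MDM2-luciferase fusion protein; higher signal means inhibition of MDM2 E3 ligase activity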
# Target sequence (Q00987 whole entry, looked up, the tested form may be a part): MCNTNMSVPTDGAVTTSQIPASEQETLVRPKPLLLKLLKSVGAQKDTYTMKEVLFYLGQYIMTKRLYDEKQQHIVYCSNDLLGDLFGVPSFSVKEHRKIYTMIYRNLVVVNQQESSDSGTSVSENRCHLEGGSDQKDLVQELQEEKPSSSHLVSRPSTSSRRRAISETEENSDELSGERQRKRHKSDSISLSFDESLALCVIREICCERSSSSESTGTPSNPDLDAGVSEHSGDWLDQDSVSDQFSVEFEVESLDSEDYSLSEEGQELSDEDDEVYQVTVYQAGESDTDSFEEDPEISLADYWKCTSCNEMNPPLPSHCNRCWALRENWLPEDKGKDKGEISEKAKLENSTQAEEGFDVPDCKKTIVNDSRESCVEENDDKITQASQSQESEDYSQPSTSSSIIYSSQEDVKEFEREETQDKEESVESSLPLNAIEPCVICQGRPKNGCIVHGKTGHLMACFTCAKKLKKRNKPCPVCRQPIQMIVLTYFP
#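 test system = mammalian cells stably expressing self-ubiquitinating, self-degrading MDM2 E3–luciferase fusion | quantity = 2000 cells/well | incubation = cell settling 4 h, compound treatment 2 h, both 37 °C | signal = luminescence with SteadyLite reagent, 15 min at room temperature | evaluation = % enhancement relative to plate controls after blank subtraction | benchmarks = plate controls and plate blanks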
# UPR XBP1 act: activators of adaptive XBP1 UPR arm, primary screen, cell-based, CHO-XBP1 luciferase reporter, luminescence, uHTS. IRE1-XBP1 UPR activation; percent of tunicamycin response, DMSO as zero. activation, % at 20 µM. hit rate 0.33% among 330,000;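 active = versus positive control, 20 µM dose yields 30% or more activation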;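 note: 100% = tunicamycin at 10 µg/mL and 0% = DMSO only wells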
#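 Signal: luciferase luminescence; Assay system: CHO-XBP1 luciferase reporter cells; Amount: one thousand reporter cells per well; Dosing: 20 µM single concentration, DMSO 1%; Benchmarks: high control tunicamycin 10 µg/mL final, low control DMSO vehicle only; Schedule: 6 h compound exposure at 37 °C, 5% CO2; Evaluation: percent activation relative to tunicamycin reference.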
# Dynein cargo inh: inhibitors of GR-EGFP nuclear translocation, primary screen, dynein cargo transport inhibitor project, imaging, high-content, 3617.4 mouse cells | hit rate 0.47% among 220,000 | test concentration mostly 20 µM; stimulated with dexamethasone, 1 µM; stronger effect = lower value | z-score, hits read low | AID 1381, 2008;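 active = plate z-score of nuclear minus cytoplasmic receptor signal below a set negative limit, without overly bright fluorescence or cell loss, cut at about -3.5 in these data, passing the limit was not always enough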;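 note: z-score of nuclear minus cytoplasmic ring GR-EGFP intensity difference per well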
#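 Schedule: 48 h induction, then 1 h compound, then 30 min agonist, 37 °C. Buffer or medium: tetracycline-free induction medium containing charcoal-stripped FBS. Reagent: 1.0 µM final dexamethasone stimulus. Evaluation: nuclear versus cytoplasmic GR-EGFP signal, averaged per well. Signal: high-content fluorescence imaging after fixation.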
# Mdm2 MdmX PPI: inhibitors of human Mdm2-MdmX association, primary screen, cell-based, luminescence, split luciferase, SaOS-2, uHTS | SaOS-2 split-luciferase Mdm2/MdmX complementation | Protein Mdm4 (Homo sapiens) + E3 ubiquitin-protein ligase Mdm2 (Homo sapiens), … | hit rate 3% among 330,000 | inhibition, % at 8 µM;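 active = inhibition of at least 50% at 8 µM in the primary screen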
# CHOP UPR activ: activators of apoptotic CHOP UPR arm, primary screen, cell-based, CHO-CHOP luciferase reporter, luminescence, uHTS. activation, % at 10 µM. UPR activation; percent of tunicamycin response over DMSO baseline. AID 449763, 2010. hit rate 0.34% among 330,000;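 active = at 10 µM dose, activation of 40% or more, normalized to positive control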;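 note: 100% = tunicamycin at 10 µg/mL and 0% = DMSO alone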
#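 Dosing – one dose, 10 µM in 0.5% DMSO · System – CHO-CHOP cells, stable luciferase reporter of PERK-eIF2a-CHOP signalling · Input – 500 cells/well · Control set – tunicamycin 10 µg/mL final as positive, DMSO-only wells as negative · Timing – 6 h compound treatment, 37 °C · Measure – % activation vs tunicamycin · Technique – luminescence read with Steady-Glo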
# Beta2AR agonist: beta2AR agonists driving receptor internalization, primary screen, cell-based, FAP fluorogen, flow cytometry; Beta-2 adrenergic receptor (Homo sapiens), P07550; response, % (no concentration beside the values); Am2.2-beta2AR cells; hit rate 0.43% among 340,000;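 active = response above a set limit, near 3 SD of response in nonfluorescent compounds, cut at about 42% in these data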
# * marks the source's active call; other numbers are inactive results; nt = no result given.
SMILES,MDM2 E3 inh,UPR XBP1 act,Dynein cargo inh,Mdm2 MdmX PPI,CHOP UPR activ,Beta2AR agonist
COc1ccc(-c2cc(C(F)(F)F)nc(SCC(=O)NCc3cnn(C)c3C)n2)cc1OC,34.8*,-0.1,-0.519,-2.9,0.3,-13.1
Cc1ccc(C)c(S(=O)(=O)N2CCN(C(=O)c3cccnc3)CC2)c1,nt,-3.5,nt,21.2,3.0,-3.6
CN(CC(=O)Nc1c(Cl)cccc1Cl)C(=O)CCNS(=O)(=O)c1ccccc1C(F)(F)F,nt,-1.1,nt,21.5,1.2,-6.6
Clc1ccc(N=c2ssnc2Cl)cc1,-18.5,-0.7,-4.34*,31.2,1.8,0.6
CSc1nc2nccc(-c3ccc(Cl)cc3)n2n1,-2.4,3.0,1.92,47.2,0.4,-1.6
Cc1cc(NC(=O)CSc2nc(C(C)C)nc3c2c(=O)n(C)c(=O)n3C)no1,33.3*,0.9,-0.0233,6.9,-0.1,-31.8
Cn1c(=O)[nH]c(=O)c2c1nc(Br)n2CCCc1ccccc1,30.2*,nt,-1.33,nt,nt,nt
CSc1nc(N)nc2c1ncn2C1OC(CO)CC1O (stereo unspecified),nt,nt,nt,nt,nt,-0.1
CCC(Sc1nc2cc3c(cc2c(=O)n1Cc1ccco1)OCO3)C(=O)Nc1cccc(OC)c1 (stereo unspecified),-82.9,-1.0,-0.115,40.5,-2.0,-8.7
COc1ccc2nc(SCC(=O)N3CCN(c4ccccc4F)CC3)c(C#N)cc2c1,nt,nt,0.407,nt,nt,nt
COC(=O)C1C2CC(C(Br)C2Br)C1C(=O)O (stereo unspecified),nt,nt,nt,nt,nt,0.4
CCCCC(=O)N/N=C/c1ccc(Sc2cccc3cccnc23)o1,24.2,15.8,-0.854,30.1,-0.2,48.8*
CCCCC(=O)Nc1ccc2c3c(cccc13)CC2,2.8,-1.5,0.686,-6.9,1.4,45.6*
Cc1cc(C)c(S(=O)(=O)/N=C2/C=C(Sc3ncn[nH]3)C(=O)c3ccccc32)cc1C,13.4,nt,-6.64*,nt,nt,48.7*
COC(=O)c1ccc(NC(=O)c2cc[n+]([O-])cc2)cc1,nt,-1.1,nt,13.3,1.0,0.0
CC(=O)NC1C(=O)N=C(SCC(=O)NC(C)c2ccccc2)NC1=O (stereo unspecified),33.6*,-2.2,1.36,-19.6,-0.3,-0.3
COc1ccc2c(c1)/C(=C\c1cccc(/C=C3/C(=O)Nc4ccc(OC)cc43)n1)C(=O)N2,nt,nt,nt,nt,nt,92.9*
CCCCC(=O)NC(c1ccc(OC)c(OC)c1)c1c(O)ccc2ccccc12 (stereo unspecified),-10.0,1.6,-0.651,-6.9,0.3,11.5
COc1ccc2[nH]c3c(N4CC(C)OC(C)C4)ncnc3c2c1 (stereo unspecified),35.4*,2.4,-0.295,26.6,-0.4,nt
O=C(C[C@H]1C[C@H](C(=O)N2CCCCC2)[C@@]2(CCc3ccccc3)c3[nH]c4cc(-c5ccco5)ccc4c3CCN2C1=O)NCCN1CCOCC1,nt,7.0,nt,34.5,6.5,42.5*
COc1ccc(CCNC(=O)[C@H](C)N2C(=O)N3CCc4c([nH]c5ccccc45)[C@@]3(C)C2=O)cc1,nt,-2.8,nt,20.2,2.3,4.2
Cc1sc2ncnc(N3CCN(Cc4ccccc4)CC3)c2c1-c1ccccc1,nt,-1.4,nt,38.7,0.4,7.6
Cc1cc(C(=O)CSc2nnc(Nc3ccccc3)s2)c(C)n1CC1CCCO1 (stereo unspecified),30.8*,-0.3,-0.112,-10.0,2.0,-4.8
COC(=O)C1=C(C(=O)OC)[C@]2([C@@H]3CC=CCN[C@@H](Cc4ccccc4)C(=O)N3Cc3ccccc3)C=C[C@H]1O2,nt,nt,nt,nt,nt,2.0
CC(NC(=O)Cn1ncc(Cl)c(Cl)c1=O)C12CC3CC(CC(C3)C1)C2 (stereo unspecified),99.1*,nt,-3.44,nt,nt,112.3*
SMILES,MDM2 E3 inh,UPR XBP1 act,Dynein cargo inh,Mdm2 MdmX PPI,CHOP UPR activ,Beta2AR agonist
COc1ccc(S(=O)(=O)N2CCOCC2)cc1NC(=O)COc1ccc(C(C)=O)cc1OC,nt,-1.7,nt,10.4,1.5,9.2
O=S(=O)(c1ccc(Cl)c(Cl)c1)c1snnc1-c1ccccc1,-17.2,nt,-3.96*,nt,nt,18.5
CCCc1ccc(S(=O)(=O)NCc2nnc(SC)n2C)cc1,nt,1.8,nt,-25.2,-1.3,0.1
O=C(O/N=C/c1ccc(Br)cc1)c1ccc(F)cc1,nt,-3.0,nt,12.7,1.6,-3.6
OCCN1CCN(c2nc(NCc3ccco3)c3ccccc3n2)CC1,-7.8,-5.9,-0.474,18.7,-2.2,-6.1
C=CCNc1nc(S(=O)Cc2ccc(C)cc2)nc2c1CCCC2 (stereo unspecified),-4.8,-1.6,0.13,10.2,-0.4,52.5*
O=C(Cc1ccc(-n2c(=O)c3ccccc3n(Cc3ccccc3Cl)c2=O)cc1)NCC1CCCO1 (stereo unspecified),30.4*,1.6,-0.635,4.1,0.0,-1.9
Cc1ccc(S(=O)(=O)Nc2ccc(NC(=O)c3ccc(F)cc3)cc2)cc1,6.4,-3.5,0.214,13.2,-2.7,9.7
C[C@H](CO)N1C[C@H](C)[C@@H](CN(C)C(=O)Nc2ccccc2)Oc2c(NC(=O)C3CCCCC3)cccc2C1=O,nt,-2.1,nt,9.5,0.5,-3.3
O=C1C(F)=CC(COC(c2ccccc2)(c2ccccc2)c2ccccc2)OC1n1cc(F)c(=O)[nH]c1=O (stereo unspecified),nt,nt,nt,nt,nt,87.2*
CCOc1ccc(CCNC(=O)CCc2nnc3ccc(N4CCCCC4)nn23)cc1OCC,nt,-1.5,nt,26.7,0.8,-16.6
CCOc1cccc(/C=C(/C#N)c2nc3ccccc3[nH]2)c1OCC(=O)O,nt,-1.0,nt,-2.5,0.6,-8.0
C=C1C(=O)C23CCC4C(C)(C(=O)OC)CCCC4(C)C2CCC1(O)C3 (stereo unspecified),nt,nt,nt,nt,nt,95.6*
Cc1ccc(NC(=O)COc2ccc(N(C)C(=O)C(C)(C)C)cc2)cc1S(=O)(=O)N1CCCCC1,nt,-2.6,nt,43.5,9.3,4.1
NC(=O)CC(NC(=O)Cc1ccc(Br)cc1)c1ccc(N2CCC(Br)CC2)c([N+](=O)[O-])c1 (stereo unspecified),13.3,-2.7,0.679,49.2,-1.8,-10.8
Cc1csc(NC(=O)CSc2nc3[nH]c(=O)cc(O)c3s2)n1,nt,nt,nt,nt,nt,92.9*
Cc1nc(CSc2nc3[nH]ncc3c(=O)n2-c2ccccc2)cs1,-12.9,-2.4,-0.664,-11.6,0.9,3.6
COc1ccc(NC(=O)CNC(=O)c2nn(-c3ccc(OC)c(OC)c3)c(=O)c3ccccc23)c(OC)c1,nt,-1.2,nt,4.2,2.0,13.5
COc1ccc(N=c2ssnc2Cl)cc1,-0.1,-3.4,-3.85*,19.7,4.6,12.2
COc1ccc(OCC(=O)Nc2cc(-c3nn4c(C)nnc4s3)ccc2C)cc1,-32.4,3.0,0.0739,13.4,-1.3,69.8*
O=C1C=CC(=O)c2c(O)c(N3CCN(CCOCCO)CC3)c(Br)c(O)c21,nt,nt,nt,nt,nt,66.5*
CCCc1ccc(C2=Nn3c(nnc3C(C)C)SC2)cc1,nt,7.2,nt,22.7,-0.6,66.3*
